Measurements from publication PMC7305985 (Molecular cell, 2020).

How the values were obtained:
[1] = test system: KAP1 target genes in HCT116 (CDK9 inhibition); assay: RT-qPCR of KAP1 target genes after flavopiridol treatment; assay type: cell-based; settings: HCT116, 1 μM, 2 and 4 hr; relative to DMSO, normalized to U6, n=3; Figure 2M
[2] = test system: Pol II (RPB1); assay: AP / IP / co-IP from HCT116 nuclear extracts: Pol II; assay type: binding; settings: MNase, endogenous IP, Figures 2C, 2D, 6B
Summary of the method: (§1)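 Tagged proteins were expressed in HCT116 cells by transfection for 48 hr. Nuclei were released by hypotonic swelling and 27-gauge needle lysis, then extracted for 45 min at 4°C in buffer C brought to 420 mM NaCl. Chromatin was digested with MNase (5 mM CaCl2, 10 min, 37°C). Clarified extract was bound to StrepTactin agarose for 2 hr at 4°C, washed 4X and eluted with desthiobiotin. Blots loaded 1% input.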

[3] = test system: SMAD2; assay: AP / IP / co-IP from HCT116 nuclear extracts: SMAD2; assay type: binding; settings: Figures 3G–3I, 6B
Summary of the method: as §1

[4] = test system: CDK9; assay: Co-IP from HCT116 nuclear extracts: CDK9; assay type: binding; settings: Figure 6B
Summary of the method: as §1

[5] = test system: KAP1 target genes in shKAP1 HCT116 cells; assay: Reconstitution assay, RT-qPCR of KAP1 target genes; assay type: cell-based
[6] = test system: KAP1 target gene promoters; assay: FLAG ChIP-qPCR of reconstituted KAP1 proteins; assay type: cell-based; settings: shKAP1 HCT116, FLAG ChIP-qPCR, % Input, n=3, Figures 5I, 6F
Summary of the method: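 Epitope-tagged KAP1 was re-expressed in shKAP1 HCT116 cells by 1 µg plasmid transfection over 48 hr. Anti-FLAG ChIP used 0.5% formaldehyde crosslinking (10 min) and 150 mM glycine quench. Beads were washed 4 times with each of RIPA, low-salt, high-salt, LiCl and TE buffers. Elution was 30 min at 65°C, de-crosslinking 4 hr at 65°C with proteinase K, and read-out was qPCR.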

[7] = test system: Pol II at KAP1 target gene promoters; assay: ChIP-qPCR of Pol II after reconstitution; assay type: cell-based; settings: shKAP1 HCT116 reconstituted, n=3, Figure 6F
Summary of the method: (§2)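 shKAP1 HCT116 cells were transfected with 1 µg epitope-tagged plasmid (PolyJet) and harvested after 48 hr. Cells were crosslinked in 0.5% formaldehyde (10 min, room temperature), quenched with 150 mM glycine and lysed in Farnham buffer at 10×10^6 cells/mL. Beads were washed in RIPA, low-salt, high-salt (500 mM NaCl), LiCl and TE buffers, eluted in NaHCO3/SDS (30 min, 65°C) and de-crosslinked with proteinase K (4 hr, 65°C), then read by qPCR.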

[8] = test system: SMAD2 at KAP1 target gene promoters; assay: ChIP-qPCR of SMAD2 after reconstitution; assay type: cell-based; settings: shKAP1 HCT116 reconstituted, n=3, Figure 6F
Summary of the method: as §2

[9] = test system: CDK9 at KAP1 target gene promoters; assay: ChIP-qPCR of CDK9 after reconstitution; assay type: cell-based; settings: shKAP1 HCT116 reconstituted, n=3, Figure 6F
Summary of the method: as §2

Row | Molecule | expression of KAP1 target genes after flavopiridol [1] | association with Pol II in nuclear extracts [2] | association with SMAD2 in nuclear extracts [3] | association with SMAD2 in nuclear extracts ([3]; listed as WT KAP1) | association with CDK9 in nuclear extracts [4] | restoration of KAP1 target gene expression (WT and point mutants) ([5]; shKAP1 HCT116, 48 hr, relative to shNT+GFP, normalized to RPL19, n=3, Figure 5H) | restored expression of all tested genes over GFP-expressing cells ([5]; shKAP1 HCT116, n=3, Figure 6E) | localization to KAP1 target gene promoters [6] | localization to KAP1 target gene promoters ([6]; listed as WT KAP1) | promoter recruitment of Pol II [7] | promoter recruitment of SMAD2 [8] | promoter recruitment of CDK9 [9]
1 | CN1CC[C@H](c2c(O)cc(O)c3c(=O)cc(-c4ccccc4Cl)oc23)[C@H](O)C1 [flavopiridol, Flavopiridol] | dampened expression of KAP1 target genes | – | – | – | – | – | – | – | – | – | – | –
2 | KAP1: wild-type KAP1, STREP- or FLAG-tagged | – | co-purifies with both ectopically expressed and endogenous KAP1 | interactions between ectopically expressed and endogenous proteins | associates with all three factors | associates with all three factors | restored KAP1 target gene expression | ~ 2 fold | able to localize to both C1 (SMAD2+) and C2/C3 (SMAD2-) gene promoters | localized to all tested gene promoters | facilitate recruitment of Pol II and CDK9 | only facilitated SMAD2 recruitment to C1 (SMAD2+) gene promoters | facilitate recruitment of Pol II and CDK9
